Test results: ChEMBL document CHEMBL4364301 (Eur J Med Chem, 2019)

Assays:
Assay type in all cases: functional
DU-145 = experiment: Antiproliferative activity against human DU145 cells assessed as reduction in cell growth incubated for 96 hrs by propidium iodide based 2D monolayer assay; conditions: DU-145, 96 h
How it was run: (§1)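 After 24 h recovery, compound in medium or medium alone (control wells) was added at 10 half-log concentrations from 0.0032 to 100 µM, in triplicate, with at most 0.3% DMSO. After 96 h, wells were PBS-washed, stained with 7 µg/ml PI and 0.1% Triton X-100, and fluorescence read at 530/620 nm. IC50 came from a 4-parameter fit, geometric mean.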

LNCaP = experiment: Antiproliferative activity against human LNCAP cells assessed as reduction in cell growth incubated for 96 hrs by propidium iodide based 2D monolayer assay; how it was run: as §1
VCaP = experiment: Antiproliferative activity against human VCaP cells assessed as reduction in cell growth incubated for 96 hrs by propidium iodide based 2D monolayer assay
How it was run: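 VCaP cells in RPMI 1640 with 10% FCS at 37 °C, 5% CO2, seeded 4,000–20,000 cells/well and left 24 h before dosing. Compounds from DMSO stocks were diluted in half-log steps in medium, 10 concentrations 0.0032–100 μM, triplicate wells, max 0.3% DMSO. After 96 h, cells were washed, stained with 7 μg/ml propidium iodide plus 0.1% Triton X-100 for 1–2 h at room temperature, and fluorescence read at ex 530/em 620 nm.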

CWR22R = experiment: Antiproliferative activity against human 22Rv1 cells assessed as reduction in cell growth incubated for 96 hrs by propidium iodide based 2D monolayer assay; conditions: 22Rv1, 96 h; how it was run: as §1

`CC(O)(COc1ccc(C#N)cc1)C(=O)Nc1cccc(S(F)(F)(F)(F)F)c1` (racemic) gave an IC50 (DU-145) of 42.6 µM, an IC50 (LNCaP) of 30 µM and an IC50 (VCaP) of 26.6 µM. It also gave an IC50 (CWR22R) of 32.5 µM.
Compound `CC(O)(COc1cccc(OC(F)(F)F)c1)C(=O)Nc1ccc(S(F)(F)(F)(F)F)cc1` (racemic) has an IC50 (DU-145) of 18.4 µM, an IC50 (LNCaP) of 11 µM and an IC50 (VCaP) of 18.3 µM. The IC50 (CWR22R) was 17.3 µM.
In the case of `CC(O)(COc1cccc(OC(F)(F)F)c1)C(=O)Nc1cccc(S(F)(F)(F)(F)F)c1` (racemic), the IC50 (DU-145) is reported as 30.1 µM, the IC50 (LNCaP) is reported as 15.2 µM and the IC50 (VCaP) is reported as 28.6 µM. It also gave an IC50 (CWR22R) of 18.8 µM.
Compound `CC(O)(CS(=O)(=O)c1ccc(S(F)(F)(F)(F)F)cc1)C(=O)Nc1ccc(C#N)cc1C(F)(F)F` (racemic) has an IC50 (DU-145) of 25.6 µM, an IC50 (LNCaP) of 17.8 µM and an IC50 (VCaP) of 43 µM. For the same compound, the IC50 (CWR22R) was 19.4 µM.
`CC(O)(CS(=O)(=O)c1ccc(S(F)(F)(F)(F)F)cc1)C(=O)Nc1ccc([N+](=O)[O-])cc1C(F)(F)F` (racemic) gave an IC50 (DU-145) of 17.7 µM, an IC50 (LNCaP) of 12.5 µM and an IC50 (VCaP) of 28.6 µM. For the same compound, the IC50 (CWR22R) was 18.7 µM.
`CC(O)(CS(=O)(=O)c1cccc(S(F)(F)(F)(F)F)c1)C(=O)Nc1ccc([N+](=O)[O-])cc1C(F)(F)F` (racemic) was tested, and the IC50 (DU-145) was 100 µM, the IC50 (LNCaP) was 6.5 µM and the IC50 (VCaP) was 100 µM. It also gave an IC50 (CWR22R) of 100 µM.
For `CC(O)(COc1ccc(C#N)c(F)c1)C(=O)Nc1cccc(S(F)(F)(F)(F)F)c1` (racemic), the IC50 (DU-145) was 74.8 µM, the IC50 (LNCaP) was 83.7 µM and the IC50 (VCaP) was 91.9 µM. The IC50 (CWR22R) was 63.4 µM.
For `CC(O)(CS(=O)(=O)c1cccc(C(F)(F)F)c1)C(=O)Nc1ccc(S(F)(F)(F)(F)F)cc1` (racemic), the IC50 (DU-145) was 31.9 µM, the IC50 (LNCaP) was 21 µM and the IC50 (VCaP) was 32 µM. For the same compound, the IC50 (CWR22R) was 23.8 µM.
`CC(O)(CS(=O)(=O)c1cccc(S(F)(F)(F)(F)F)c1)C(=O)Nc1ccc(S(F)(F)(F)(F)F)cc1` (racemic) gave an IC50 (DU-145) of 34 µM, an IC50 (LNCaP) of 31.3 µM and an IC50 (VCaP) of 24.8 µM. The IC50 (CWR22R) was 39.9 µM.
`CC(O)(CS(=O)(=O)c1ccc(C(F)(F)F)cc1)C(=O)Nc1ccc(S(F)(F)(F)(F)F)cc1` (racemic) was tested, and the IC50 (DU-145) was 29.3 µM, the IC50 (LNCaP) was 20.7 µM and the IC50 (VCaP) was 27.7 µM. The IC50 (CWR22R) was 28.9 µM.
`CC(O)(COc1ccc(S(F)(F)(F)(F)F)cc1)C(=O)Nc1ccc(S(F)(F)(F)(F)F)cc1` (racemic) showed an IC50 (DU-145) of 24.9 µM, an IC50 (LNCaP) of 9.8 µM and an IC50 (VCaP) of 9.3 µM. For the same compound, the IC50 (CWR22R) was 13 µM.
`CC(O)(COc1ccc(C#N)cc1C(F)(F)F)C(=O)Nc1cccc(S(F)(F)(F)(F)F)c1` (racemic) showed an IC50 (DU-145) of 22.8 µM, an IC50 (LNCaP) of 16.4 µM and an IC50 (VCaP) of 30.6 µM. It also gave an IC50 (CWR22R) of 18.3 µM.
Work on `CC(O)(COc1cccc(S(F)(F)(F)(F)F)c1)C(=O)Nc1ccc([N+](=O)[O-])cc1C(F)(F)F` (racemic) yielded an IC50 (DU-145) of 18 µM, an IC50 (LNCaP) of 12.1 µM and an IC50 (VCaP) of 20.3 µM. The IC50 (CWR22R) was 15.5 µM.
`CC(O)(COc1ccc(OC(F)(F)F)cc1)C(=O)Nc1ccc(S(F)(F)(F)(F)F)cc1` (racemic) showed an IC50 (DU-145) of 24.8 µM, an IC50 (LNCaP) of 18.6 µM and an IC50 (VCaP) of 12.8 µM. The IC50 (CWR22R) was 27.9 µM.
Compound `CC(O)(COc1cccc(C(F)(F)F)c1)C(=O)Nc1cccc(S(F)(F)(F)(F)F)c1` (racemic) has an IC50 (DU-145) of 31.7 µM, an IC50 (LNCaP) of 28.8 µM and an IC50 (VCaP) of 22.5 µM. It also gave an IC50 (CWR22R) of 28.9 µM.
Compound `CC(O)(COc1cccc(S(F)(F)(F)(F)F)c1)C(=O)Nc1ccc(S(F)(F)(F)(F)F)cc1` (racemic) has an IC50 (DU-145) of 29.6 µM, an IC50 (LNCaP) of 12 µM and an IC50 (VCaP) of 11.4 µM. The IC50 (CWR22R) was 17.6 µM.
With `CC(O)(CS(=O)(=O)c1ccc(S(F)(F)(F)(F)F)cc1)C(=O)Nc1ccc([N+](=O)[O-])c(C(F)(F)F)c1` (racemic) the IC50 (DU-145) was 17.7 µM, the IC50 (LNCaP) was 10 µM and the IC50 (VCaP) was 19.2 µM. It also gave an IC50 (CWR22R) of 14.7 µM.
With `CC(O)(COc1ccc(S(F)(F)(F)(F)F)cc1)C(=O)Nc1cccc(S(F)(F)(F)(F)F)c1` (racemic) the IC50 (DU-145) was 12.8 µM, the IC50 (LNCaP) was 8 µM and the IC50 (VCaP) was 8 µM. It also gave an IC50 (CWR22R) of 10.2 µM.
Work on `CC(O)(COc1ccccc1OC(F)(F)F)C(=O)Nc1ccc(S(F)(F)(F)(F)F)cc1` (racemic) yielded an IC50 (DU-145) of 16.8 µM, an IC50 (LNCaP) of 8.9 µM and an IC50 (VCaP) of 9.7 µM. For the same compound, the IC50 (CWR22R) was 7.3 µM.
`CC(O)(CS(=O)(=O)c1ccccc1C(F)(F)F)C(=O)Nc1ccc(S(F)(F)(F)(F)F)cc1` (racemic) gave an IC50 (DU-145) of 29.4 µM, an IC50 (LNCaP) of 10.8 µM and an IC50 (VCaP) of 23.8 µM. For the same compound, the IC50 (CWR22R) was 17.4 µM.
`CC(O)(CS(=O)(=O)c1cccc(S(F)(F)(F)(F)F)c1)C(=O)Nc1ccc([N+](=O)[O-])c(C(F)(F)F)c1` (racemic) gave an IC50 (DU-145) of 17.2 µM, an IC50 (LNCaP) of 13.8 µM and an IC50 (VCaP) of 24.6 µM. It also gave an IC50 (CWR22R) of 14.8 µM.
Compound `CC(O)(CS(=O)(=O)c1ccc(S(F)(F)(F)(F)F)cc1)C(=O)Nc1ccc(S(F)(F)(F)(F)F)cc1` (racemic) has an IC50 (DU-145) of 28.9 µM, an IC50 (LNCaP) of 29.2 µM and an IC50 (VCaP) of 15.7 µM. It also gave an IC50 (CWR22R) of 17.3 µM.
`CC(O)(COc1ccc(C#N)cc1)C(=O)Nc1ccc(S(F)(F)(F)(F)F)cc1` (racemic) gave an IC50 (DU-145) of 32.2 µM, an IC50 (LNCaP) of 100 µM and an IC50 (VCaP) of 100 µM. For the same compound, the IC50 (CWR22R) was 26.1 µM.
For `CC(O)(COc1ccccc1C(F)(F)F)C(=O)Nc1cccc(S(F)(F)(F)(F)F)c1` (racemic), the IC50 (DU-145) was 52.2 µM, the IC50 (LNCaP) was 26.3 µM and the IC50 (VCaP) was 36.7 µM. For the same compound, the IC50 (CWR22R) was 34.9 µM.
Work on `CC(O)(COc1cccc(C(F)(F)F)c1)C(=O)Nc1ccc(S(F)(F)(F)(F)F)cc1` (racemic) yielded an IC50 (DU-145) of 21.9 µM, an IC50 (LNCaP) of 24.7 µM and an IC50 (VCaP) of 24.7 µM. It also gave an IC50 (CWR22R) of 14.6 µM.
`CC(O)(COc1ccc(OC(F)(F)F)cc1)C(=O)Nc1cccc(S(F)(F)(F)(F)F)c1` (racemic) gave an IC50 (DU-145) of 19.1 µM, an IC50 (LNCaP) of 12.7 µM and an IC50 (VCaP) of 20.2 µM. The IC50 (CWR22R) was 12.9 µM.
For `CC(O)(COc1ccc(C(F)(F)F)cc1)C(=O)Nc1cccc(S(F)(F)(F)(F)F)c1` (racemic), the IC50 (DU-145) was 13.6 µM, the IC50 (LNCaP) was 9.6 µM and the IC50 (VCaP) was 13.3 µM. It also gave an IC50 (CWR22R) of 3.6 µM.
Work on `CC(O)(COc1cccc(S(F)(F)(F)(F)F)c1)C(=O)Nc1ccc(C(F)(F)F)cc1` (racemic) yielded an IC50 (DU-145) of 21 µM, an IC50 (LNCaP) of 12.8 µM and an IC50 (VCaP) of 23.8 µM. The IC50 (CWR22R) was 15.8 µM.
Compound `CC(O)(COc1ccc(C#N)c(F)c1)C(=O)Nc1ccc(S(F)(F)(F)(F)F)cc1` (racemic) has an IC50 (DU-145) of 30.4 µM, an IC50 (LNCaP) of 100 µM and an IC50 (VCaP) of 100 µM. The IC50 (CWR22R) was 24.3 µM.
With `CC(O)(COc1ccc(S(F)(F)(F)(F)F)cc1)C(=O)Nc1ccc(C(F)(F)F)cc1` (racemic) the IC50 (DU-145) was 27.4 µM, the IC50 (LNCaP) was 11.7 µM and the IC50 (VCaP) was 14.7 µM. The IC50 (CWR22R) was 12.9 µM.
With `CC(O)(COc1cccc(S(F)(F)(F)(F)F)c1)C(=O)Nc1cccc(S(F)(F)(F)(F)F)c1` (racemic) the IC50 (DU-145) was 30.7 µM, the IC50 (LNCaP) was 10.9 µM and the IC50 (VCaP) was 26.7 µM. For the same compound, the IC50 (CWR22R) was 27.3 µM.
`CC(O)(CS(=O)(=O)c1ccc(F)cc1)C(=O)Nc1ccc(S(F)(F)(F)(F)F)cc1` (racemic) gave an IC50 (DU-145) of 27.7 µM, an IC50 (LNCaP) of 18.2 µM and an IC50 (VCaP) of 34.2 µM. The IC50 (CWR22R) was 20.6 µM.
Compound `CC(O)(COc1ccccc1OC(F)(F)F)C(=O)Nc1cccc(S(F)(F)(F)(F)F)c1` (racemic) has an IC50 (DU-145) of 38.1 µM, an IC50 (LNCaP) of 16.1 µM and an IC50 (VCaP) of 27.7 µM. It also gave an IC50 (CWR22R) of 30 µM.
For `CC(O)(COc1ccc(C#N)cc1C(F)(F)F)C(=O)Nc1ccc(S(F)(F)(F)(F)F)cc1` (racemic), the IC50 (DU-145) was 21.2 µM, the IC50 (LNCaP) was 100 µM and the IC50 (VCaP) was 100 µM. It also gave an IC50 (CWR22R) of 13.8 µM.
In the case of `CC(O)(CS(=O)(=O)c1cccc(S(F)(F)(F)(F)F)c1)C(=O)Nc1ccc(C#N)cc1C(F)(F)F` (racemic), the IC50 (DU-145) is reported as 22.1 µM, the IC50 (LNCaP) is reported as 12.9 µM and the IC50 (VCaP) is reported as 20.8 µM. The IC50 (CWR22R) was 14.3 µM.
